Laboratory results from ChEMBL document CHEMBL3808372, “Identification of quinones as novel PIM1 kinase inhibitors” (Bioorg Med Chem Lett, 2016).

What was measured:
[1] = biological target: Non-receptor tyrosine-protein kinase TYK2 (Homo sapiens) (UniProt P29597); assay: Inhibition of human TYK2 JH1 catalytic domain (877 to 1187 amino acid residues) assessed as enzyme activity at 10 uM by KINOMEScan assay; set-up: scale not given: the % may be the effect or the level left
Summary of the method: (§1)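 Single-concentration competition binding screen (KINOMEscan) across a 100-kinase panel at 10 μM. Primary binding read-out is reported as % of control: (test signal − positive-control signal)/(negative-control signal − positive-control signal) × 100. Lower values indicate stronger binding.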

[2] = biological target: Serine/threonine-protein kinase pim-3 (Homo sapiens) (UniProt Q86V86); assay: Inhibition of PIM3 (unknown origin)
[3] = biological target: Serine/threonine-protein kinase B-raf (Homo sapiens) (UniProt P15056); assay: Inhibition of human BRAF (429 to 741 amino acid residues) assessed as enzyme activity at 10 uM by KINOMEScan assay; set-up: scale not given: the % may be the effect or the level left
Summary of the method: (§2)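 Competition binding screen on a 100-kinase KINOMEscan panel, compound tested at a single 10 μM concentration. Primary binding read-out expressed as % Ctrl = (test compound signal − positive control signal)/(negative control signal − positive control signal) × 100, with lower values meaning stronger binding.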

[4] = biological target: Bone morphogenetic protein receptor type-2 (Homo sapiens) (UniProt Q13873); assay: Inhibition of human BMPR2 (179 to 526 amino acid residues) assessed as enzyme activity at 10 uM by KINOMEScan assay; set-up: scale not given: the % may be the effect or the level left; summary of the method: as §2
[5] = biological target: Serine/threonine-protein kinase pim-1 (Homo sapiens, UniProt P11309); assay: Inhibition of recombinant human Pim1
[6] = test system: Tyrosine-protein kinase ABL1 (Homo sapiens), P00519 [E255K]; assay: Inhibition of human ABL1 kinase E255K mutant phosphorylation (229 to 512 amino acid residues) assessed as enzyme activity at 10 uM by KINOMEScan assay; set-up: scale not given: the % may be the effect or the level left; summary of the method: as §2
[7] = biological target: Serine/threonine-protein kinase Chk1 (Homo sapiens) (UniProt O14757); assay: Inhibition of human CHEK1 (1 to 289 amino acid residues) assessed as enzyme activity at 10 uM by KINOMEScan assay expressed in bacterial system assessed as enzyme activity at 10 uM by KINOMEScan assay; set-up: scale not given: the % may be the effect or the level left; summary of the method: as §2
[8] = biological target: Mitogen-activated protein kinase 14 (Homo sapiens) (UniProt Q16539); assay: Inhibition of full length human p38-alpha expressed in bacterial system assessed as enzyme activity at 10 uM by KINOMEScan assay; set-up: scale not given: the % may be the effect or the level left
Chain of Mitogen-activated protein kinase 14 (Homo sapiens) (Q16539 whole entry): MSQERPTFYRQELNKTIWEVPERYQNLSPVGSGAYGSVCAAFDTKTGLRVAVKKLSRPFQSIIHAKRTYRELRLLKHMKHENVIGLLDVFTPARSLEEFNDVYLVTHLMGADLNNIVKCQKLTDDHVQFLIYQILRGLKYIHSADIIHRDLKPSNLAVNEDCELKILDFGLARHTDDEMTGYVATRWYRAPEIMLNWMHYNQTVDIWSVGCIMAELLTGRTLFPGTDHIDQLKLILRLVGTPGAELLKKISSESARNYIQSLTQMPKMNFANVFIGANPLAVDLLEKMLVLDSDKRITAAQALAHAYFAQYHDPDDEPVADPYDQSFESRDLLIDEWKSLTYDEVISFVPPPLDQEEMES
Summary of the method: (§3)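 Commercial KINOMEscan binding panel of 100 kinases, test compound at 10 μM. Results are primary-screen binding interactions expressed as % Ctrl = (test compound signal − positive control signal)/(negative control signal − positive control signal) × 100. Lower % Ctrl means stronger binding.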

[9] = biological target: Protein kinase C epsilon type (Homo sapiens) (UniProt Q02156); assay: Inhibition of human PRKCE (378 to 737 amino acid residues) assessed as enzyme activity at 10 uM by KINOMEScan assay; set-up: scale not given: the % may be the effect or the level left; summary of the method: as §1
[10] = biological target: Mitogen-activated protein kinase 10 (Homo sapiens) (UniProt P53779); assay: Inhibition of human JNK3 (28 to 422 amino acid residues) assessed as enzyme activity at 10 uM by KINOMEScan assay; set-up: scale not given: the % may be the effect or the level left; summary of the method: as §2
[11] = biological target: Proto-oncogene tyrosine-protein kinase Src (Homo sapiens) (UniProt P12931); assay: Inhibition of SRC (unknown origin)
Chain of Proto-oncogene tyrosine-protein kinase Src (Homo sapiens) (P12931 2-536 limits assumed): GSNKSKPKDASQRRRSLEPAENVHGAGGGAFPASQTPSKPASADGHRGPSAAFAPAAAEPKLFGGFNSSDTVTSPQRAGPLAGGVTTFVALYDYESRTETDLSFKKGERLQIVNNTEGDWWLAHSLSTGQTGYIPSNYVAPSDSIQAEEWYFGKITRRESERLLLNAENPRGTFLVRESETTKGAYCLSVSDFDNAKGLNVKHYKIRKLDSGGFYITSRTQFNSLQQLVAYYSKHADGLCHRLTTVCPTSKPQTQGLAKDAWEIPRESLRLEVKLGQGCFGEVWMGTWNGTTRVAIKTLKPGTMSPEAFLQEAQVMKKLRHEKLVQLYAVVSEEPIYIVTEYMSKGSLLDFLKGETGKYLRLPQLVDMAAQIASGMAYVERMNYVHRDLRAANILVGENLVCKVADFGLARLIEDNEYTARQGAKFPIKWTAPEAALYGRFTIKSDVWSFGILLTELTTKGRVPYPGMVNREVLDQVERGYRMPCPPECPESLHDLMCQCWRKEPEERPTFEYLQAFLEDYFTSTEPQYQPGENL

[12] = biological target: MAP kinase-interacting serine/threonine-protein kinase 2 (Homo sapiens) (UniProt Q9HBH9); assay: Inhibition of human MKNK2 (63 to 388 amino acid residues) assessed as enzyme activity at 10 uM by KINOMEScan assay; set-up: scale not given: the % may be the effect or the level left; summary of the method: as §2
[13] = biological target: Insulin receptor (Homo sapiens) (UniProt P06213); assay: Inhibition of human INSR (997 to 1318 amino acid residues) assessed as enzyme activity at 10 uM by KINOMEScan assay; set-up: scale not given: the % may be the effect or the level left; summary of the method: as §2
[14] = biological target: Phosphatidylinositol 4-phosphate 3-kinase C2 domain-containing subunit beta (Homo sapiens) (UniProt O00750); assay: Inhibition of human PIK3C2B (1 to 1634 amino acid residues) assessed as enzyme activity at 10 uM by KINOMEScan assay; set-up: scale not given: the % may be the effect or the level left; summary of the method: as §3
[15] = biological target: Dual specificity mitogen-activated protein kinase kinase 2 (Homo sapiens) (UniProt P36507); assay: Inhibition of full length human MEK2 assessed as enzyme activity at 10 uM by KINOMEScan assay; set-up: scale not given: the % may be the effect or the level left; summary of the method: as §2
[16] = biological target: Aurora kinase A (Homo sapiens) (UniProt O14965); assay: Inhibition of human AURKA (122 to 401 amino acid residues) assessed as enzyme activity at 10 uM by KINOMEScan assay; set-up: scale not given: the % may be the effect or the level left; summary of the method: as §2
Chain of Aurora kinase A (Homo sapiens) (O14965 whole entry, the tested form may be a part): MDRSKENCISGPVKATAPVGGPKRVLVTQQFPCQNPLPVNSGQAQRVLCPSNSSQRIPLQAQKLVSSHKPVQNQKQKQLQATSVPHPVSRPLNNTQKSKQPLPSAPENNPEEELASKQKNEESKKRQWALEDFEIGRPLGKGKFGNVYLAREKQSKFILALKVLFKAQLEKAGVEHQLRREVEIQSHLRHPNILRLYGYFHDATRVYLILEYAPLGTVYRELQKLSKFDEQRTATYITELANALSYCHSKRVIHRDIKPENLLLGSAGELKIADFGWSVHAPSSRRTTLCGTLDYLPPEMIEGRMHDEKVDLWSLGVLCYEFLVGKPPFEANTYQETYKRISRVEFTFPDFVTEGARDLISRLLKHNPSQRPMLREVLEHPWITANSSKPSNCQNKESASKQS

[17] = biological target: Serine/threonine-protein kinase DCLK1 (Homo sapiens) (UniProt O15075); assay: Inhibition of human DCAMKL1 (270 to 662 amino acid residues) assessed as enzyme activity at 10 uM by KINOMEScan assay; set-up: scale not given: the % may be the effect or the level left; summary of the method: as §2
[18] = biological target: Cyclin-dependent kinase 16 (Homo sapiens) (UniProt Q00536); assay: Inhibition of human PCTK1 (160 to 474 amino acid residues) assessed as enzyme activity at 10 uM by KINOMEScan assay; set-up: scale not given: the % may be the effect or the level left; summary of the method: as §3
Chain of Cyclin-dependent kinase 16 (Homo sapiens) (Q00536 whole entry, the tested form may be a part): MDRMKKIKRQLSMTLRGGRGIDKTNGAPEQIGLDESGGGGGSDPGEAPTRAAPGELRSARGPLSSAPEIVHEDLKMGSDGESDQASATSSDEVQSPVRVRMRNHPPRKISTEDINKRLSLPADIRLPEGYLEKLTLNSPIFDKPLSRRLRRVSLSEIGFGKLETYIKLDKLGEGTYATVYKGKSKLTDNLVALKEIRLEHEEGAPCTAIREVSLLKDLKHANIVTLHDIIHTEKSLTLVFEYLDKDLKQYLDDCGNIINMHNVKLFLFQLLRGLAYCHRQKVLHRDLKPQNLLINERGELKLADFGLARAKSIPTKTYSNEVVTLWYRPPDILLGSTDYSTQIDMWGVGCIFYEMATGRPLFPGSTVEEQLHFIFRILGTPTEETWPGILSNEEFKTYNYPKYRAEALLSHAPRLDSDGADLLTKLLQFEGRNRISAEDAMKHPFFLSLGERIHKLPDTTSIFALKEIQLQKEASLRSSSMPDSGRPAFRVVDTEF

[19] = biological target: cAMP-dependent protein kinase catalytic subunit alpha (Homo sapiens) (UniProt P17612); assay: Inhibition of human PKAC-alpha (10 to 351 amino acid residues) expressed in bacterial system assessed as enzyme activity at 10 uM by KINOMEScan assay; set-up: scale not given: the % may be the effect or the level left; summary of the method: as §1
[20] = biological target: Angiopoietin-1 receptor (Homo sapiens) (UniProt Q02763); assay: Inhibition of human TIE2 (804 to 1112 amino acid residues) expressed in bacterial system assessed as enzyme activity at 10 uM by KINOMEScan assay; set-up: scale not given: the % may be the effect or the level left; summary of the method: as §1
Chain of Angiopoietin-1 receptor (Homo sapiens) (Q02763 whole entry, the tested form may be a part): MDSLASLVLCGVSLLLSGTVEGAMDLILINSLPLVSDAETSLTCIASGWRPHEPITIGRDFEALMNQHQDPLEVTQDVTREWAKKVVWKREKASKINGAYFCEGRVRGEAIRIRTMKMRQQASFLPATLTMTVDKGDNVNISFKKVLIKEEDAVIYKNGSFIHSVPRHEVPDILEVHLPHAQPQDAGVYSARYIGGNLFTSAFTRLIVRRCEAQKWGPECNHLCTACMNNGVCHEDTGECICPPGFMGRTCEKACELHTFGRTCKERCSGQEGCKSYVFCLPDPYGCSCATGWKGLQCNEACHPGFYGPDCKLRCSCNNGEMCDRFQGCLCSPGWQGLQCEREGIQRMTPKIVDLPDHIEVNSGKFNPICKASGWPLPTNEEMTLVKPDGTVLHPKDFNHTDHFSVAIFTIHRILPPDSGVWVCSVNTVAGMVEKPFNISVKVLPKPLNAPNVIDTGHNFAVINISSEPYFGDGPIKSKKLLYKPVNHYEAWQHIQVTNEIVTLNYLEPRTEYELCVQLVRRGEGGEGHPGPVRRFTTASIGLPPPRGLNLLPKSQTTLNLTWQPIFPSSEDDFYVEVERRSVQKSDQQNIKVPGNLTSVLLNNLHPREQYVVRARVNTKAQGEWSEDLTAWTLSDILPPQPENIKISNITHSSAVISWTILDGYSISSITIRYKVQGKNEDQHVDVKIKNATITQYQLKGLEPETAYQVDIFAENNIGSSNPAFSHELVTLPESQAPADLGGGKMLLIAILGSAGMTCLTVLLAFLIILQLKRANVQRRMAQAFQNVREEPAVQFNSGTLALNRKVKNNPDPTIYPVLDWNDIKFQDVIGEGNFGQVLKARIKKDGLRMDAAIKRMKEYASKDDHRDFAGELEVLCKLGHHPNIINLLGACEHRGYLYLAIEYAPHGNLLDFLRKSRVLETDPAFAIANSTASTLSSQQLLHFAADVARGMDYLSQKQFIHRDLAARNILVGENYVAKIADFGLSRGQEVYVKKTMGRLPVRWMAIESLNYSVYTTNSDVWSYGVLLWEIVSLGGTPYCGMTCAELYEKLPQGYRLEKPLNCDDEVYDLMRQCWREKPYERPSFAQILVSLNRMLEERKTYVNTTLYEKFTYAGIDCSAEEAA

[21] = test system: Epidermal growth factor receptor (Homo sapiens), P00533 [L858R]; assay: Inhibition of human EGFR L858R mutant (669 to 1011 amino acid residues) assessed as enzyme activity at 10 uM by KINOMEScan assay expressed in bacterial system assessed as enzyme activity at 10 uM by KINOMEScan assay; set-up: scale not given: the % may be the effect or the level left; summary of the method: as §3
[22] = biological target: RAC-beta serine/threonine-protein kinase (Homo sapiens) (UniProt P31751); assay: Inhibition of human Akt2 expressed in bacterial system assessed as enzyme activity at 10 uM by KINOMEScan assay; set-up: scale not given: the % may be the effect or the level left; summary of the method: as §3
Chain of RAC-beta serine/threonine-protein kinase (Homo sapiens) (P31751 whole entry, the tested form may be a part): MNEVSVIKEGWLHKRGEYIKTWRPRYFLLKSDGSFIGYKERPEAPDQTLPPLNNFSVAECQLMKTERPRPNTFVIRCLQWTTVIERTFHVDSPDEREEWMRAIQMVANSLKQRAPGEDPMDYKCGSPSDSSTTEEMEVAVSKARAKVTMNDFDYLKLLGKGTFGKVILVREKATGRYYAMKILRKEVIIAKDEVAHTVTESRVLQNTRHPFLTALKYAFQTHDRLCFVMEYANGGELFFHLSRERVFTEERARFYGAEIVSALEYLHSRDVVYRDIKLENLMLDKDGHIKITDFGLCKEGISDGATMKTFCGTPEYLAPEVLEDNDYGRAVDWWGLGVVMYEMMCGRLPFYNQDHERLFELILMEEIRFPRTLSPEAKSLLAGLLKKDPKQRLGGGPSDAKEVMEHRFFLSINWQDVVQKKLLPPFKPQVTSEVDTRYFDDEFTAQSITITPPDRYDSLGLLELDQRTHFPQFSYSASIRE

[23] = biological target: Serine/threonine-protein kinase RIO2 (Homo sapiens) (UniProt Q9BVS4); assay: Inhibition of human RIOK2 (1 to 313 amino acid residues) assessed as enzyme activity at 10 uM by KINOMEScan assay; set-up: scale not given: the % may be the effect or the level left; summary of the method: as §3
[24] = biological target: Serine/threonine-protein kinase pim-2 (Homo sapiens) (UniProt Q9P1W9); assay: Inhibition of PIM2 (unknown origin)
[25] = biological target: ALK tyrosine kinase receptor (Homo sapiens) (UniProt Q9UM73); assay: Inhibition of human ALK (1088 to 1409 amino acid residues) assessed as enzyme activity at 10 uM by KINOMEScan assay; set-up: scale not given: the % may be the effect or the level left; summary of the method: as §3
[26] = biological target: Casein kinase I isoform delta (Homo sapiens) (UniProt P48730); assay: Inhibition of full length human CSNK1D expressed in bacterial system assessed as enzyme activity at 10 uM by KINOMEScan assay system assessed as enzyme activity at 10 uM by KINOMEScan assay; set-up: scale not given: the % may be the effect or the level left; summary of the method: as §2
Chain of Casein kinase I isoform delta (Homo sapiens) (P48730 whole entry, looked up, canonical isoform): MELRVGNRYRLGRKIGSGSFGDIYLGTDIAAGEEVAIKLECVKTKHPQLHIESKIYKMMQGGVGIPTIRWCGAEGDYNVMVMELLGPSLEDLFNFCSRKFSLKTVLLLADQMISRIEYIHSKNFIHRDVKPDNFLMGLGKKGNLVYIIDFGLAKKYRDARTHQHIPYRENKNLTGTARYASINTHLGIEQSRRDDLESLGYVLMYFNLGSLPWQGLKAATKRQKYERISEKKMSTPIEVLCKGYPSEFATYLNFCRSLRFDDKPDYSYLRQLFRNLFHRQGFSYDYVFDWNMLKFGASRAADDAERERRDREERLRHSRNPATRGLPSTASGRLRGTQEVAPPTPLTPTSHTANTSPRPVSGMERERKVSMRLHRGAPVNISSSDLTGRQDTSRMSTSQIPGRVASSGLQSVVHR

[27] = biological target: Dual specificity tyrosine-phosphorylation-regulated kinase 1B (Homo sapiens) (UniProt Q9Y463); assay: Inhibition of full length human DYRK1B expressed in bacterial system assessed as enzyme activity at 10 uM by KINOMEScan assay; set-up: scale not given: the % may be the effect or the level left; summary of the method: as §2

Chain of Non-receptor tyrosine-protein kinase TYK2 (Homo sapiens) (P29597 whole entry, the tested form may be a part): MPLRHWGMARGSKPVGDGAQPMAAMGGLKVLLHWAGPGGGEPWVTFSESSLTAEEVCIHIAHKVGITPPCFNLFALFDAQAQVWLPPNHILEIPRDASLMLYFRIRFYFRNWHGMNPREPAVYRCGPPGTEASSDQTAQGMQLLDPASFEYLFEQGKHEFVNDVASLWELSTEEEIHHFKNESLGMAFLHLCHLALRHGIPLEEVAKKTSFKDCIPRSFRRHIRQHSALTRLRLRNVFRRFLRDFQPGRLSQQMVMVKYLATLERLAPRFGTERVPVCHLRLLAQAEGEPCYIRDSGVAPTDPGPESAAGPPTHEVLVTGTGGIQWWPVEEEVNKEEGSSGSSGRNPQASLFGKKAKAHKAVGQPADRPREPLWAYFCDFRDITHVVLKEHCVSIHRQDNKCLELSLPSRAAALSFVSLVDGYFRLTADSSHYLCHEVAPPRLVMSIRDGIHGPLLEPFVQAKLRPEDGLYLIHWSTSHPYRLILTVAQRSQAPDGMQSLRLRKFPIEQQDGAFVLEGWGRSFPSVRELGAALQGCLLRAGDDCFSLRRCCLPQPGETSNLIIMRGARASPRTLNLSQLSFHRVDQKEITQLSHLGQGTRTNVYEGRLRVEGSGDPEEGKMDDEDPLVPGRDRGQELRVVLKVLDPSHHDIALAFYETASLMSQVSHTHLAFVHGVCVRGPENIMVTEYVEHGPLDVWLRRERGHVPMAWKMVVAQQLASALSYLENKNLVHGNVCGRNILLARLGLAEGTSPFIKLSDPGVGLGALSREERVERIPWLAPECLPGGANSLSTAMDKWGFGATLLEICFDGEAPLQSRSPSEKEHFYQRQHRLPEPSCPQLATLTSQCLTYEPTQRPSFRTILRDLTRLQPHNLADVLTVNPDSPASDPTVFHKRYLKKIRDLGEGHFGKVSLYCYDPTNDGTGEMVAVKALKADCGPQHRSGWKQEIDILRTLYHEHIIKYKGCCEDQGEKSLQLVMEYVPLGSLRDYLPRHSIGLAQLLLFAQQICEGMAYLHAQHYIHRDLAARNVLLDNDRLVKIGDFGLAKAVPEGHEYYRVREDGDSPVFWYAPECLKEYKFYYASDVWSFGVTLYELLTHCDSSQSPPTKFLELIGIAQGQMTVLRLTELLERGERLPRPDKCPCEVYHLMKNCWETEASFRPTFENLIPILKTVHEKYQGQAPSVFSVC

Work on O=C1C2=C(C(=O)c3c(O)ccc(O)c31)[C@@H](O)[C@@H](O)[C@@H](O)C2 yielded an Activity [1] of 57%, a % of MOE kinase hits [2] of 29% and an Activity [3] of 87%. It also gave an Activity [4] of 60%, an IC50 [5] of 19.2 µM and an Activity [6] of 96%. It also gave an Activity [7] of 79%, an Activity [8] of 100% and an Activity [9] of 92%. The Activity [10] was 76%, the % of MOE kinase hits [11] was 14% and the Activity [12] was 98%. It also gave an Activity [13] of 97%, an Activity [14] of 100% and an Activity [15] of 96%. The Activity [16] was 87%, the Activity [17] was 90% and the Activity [18] was 100%. For the same molecule, the Activity [19] was 84%, the Activity [20] was 89% and the Activity [21] was 78%. The Activity [22] was 100%, the Activity [23] was 86% and the % of MOE kinase hits [24] was 29%. The Activity [25] was 100%, the Activity [26] was 30% and the Activity [27] was 53%.
